Read-outs that look alike come from different tables or passages of the source.
Columns and labels:
[1] = assay type: in vivo, healthy adult subjects (human)
Summary of the method: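 Open-label, fixed-sequence, three periods, ≥10-day washouts, overnight-fasted. Single oral inhibitor FDC (50 mg/100 mg) given alone, after H2-antagonist 20 mg orally ~10 h and 2 h before, or ~2 h after PPI 40 mg on day 5 of 5 daily doses. Plasma sampled predose to 96 h; LC-MS/MS. Noncompartmental; t½ = ln2/λz; GMRs via mixed-effects model on log values.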

[2] = ref previous studies; cited from earlier work
[3] = cited from earlier work

## COC(=O)N[C@H](C(=O)N1CCC[C@H]1c1nc(-c2ccc3c(c2)O[C@@H](c2ccccc2)n2c-3cc3cc(-c4c[nH]c([C@@H]5CCCN5C(=O)[C@@H](NC(=O)OC)C(C)C)n4)ccc32)c[nH]1)C(C)C [EBR, elbasvir]
[1]; EBR in plasma, EBR/GZR FDC + FAM 20 mg given 10 h and 2 h before
  tmax, median: 3.50 h
[1]; EBR, EBR/GZR FDC + FAM / EBR/GZR FDC
  C24 GMR: 1.03
[1]; EBR, EBR/GZR FDC + PAN / EBR/GZR FDC
  C24 GMR: 1.03
[1]; human, plasma, po, 100 mg
  Tmax: 3.5 h
  half-life: 19.3 h
[2]
  apparent terminal half-life (t½): ~20 h
  time to maximum drug concentration (tmax): 2 to 4 h

## C=C[C@@H]1C[C@]1(NC(=O)[C@@H]1C[C@@H]2CN1C(=O)[C@H](C(C)(C)C)NC(=O)O[C@@H]1C[C@H]1CCCCCc1nc3ccc(OC)cc3nc1O2)C(=O)NS(=O)(=O)C1CC1 [GZR, grazoprevir]
[1]; GZR, EBR/GZR FDC + FAM / EBR/GZR FDC
  C24 GMR: 1.12
[1]; GZR, EBR/GZR FDC + PAN / EBR/GZR FDC
  C24 GMR: 1.17
[1]; human, plasma, po, 100 mg
  half-life: 33.8 h
[2]
  apparent terminal half-life (t½): ~20 h
  time to maximum drug concentration (tmax): 2 to 4 h

## COC(=O)N[C@H](C(=O)N1CC2(CC2)C[C@H]1c1ncc(-c2ccc3c(c2)C(F)(F)c2cc(-c4ccc5nc([C@@H]6[C@H]7CC[C@H](C7)N6C(=O)[C@@H](NC(=O)OC)C(C)C)[nH]c5c4)ccc2-3)[nH]1)C(C)C [ledipasvir]
[3]
  solubility versus stomach pH: decrease as stomach pH increases

## COC[C@H]1C[C@@H](c2ncc(-c3ccc4c(c3)COc3cc5c(ccc6nc([C@@H]7CC[C@H](C)N7C(=O)[C@@H](NC(=O)OC)C(C)C)[nH]c65)cc3-4)[nH]2)N(C(=O)[C@H](NC(=O)OC)c2ccccc2)C1 [velpatasvir]
[3]
  solubility versus stomach pH: decrease as stomach pH increases
